Rows were chosen to be rich in hits. Some 3.7% of all compounds tested hit in one or more screens of this group.
KCNK3 inh – human KCNK3 channel inhibitors, primary screen, CHO cells, FluxOR thallium flux, B-score | Potassium channel subfamily K member 3 (Homo sapiens), O14649 | FluxOR fluorescence; stronger effect = lower value | B-score at 10 µM | hit rate 0.84% among 340,000 | AID 602410, 2012;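 active = B-score under library mean minus 4 SD, starting fluorescence ratio at most library mean plus 5 SD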;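 also: more negative B-score means stronger inhibition of thallium flux through KCNK3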
Target sequence (O14649 whole entry, looked up): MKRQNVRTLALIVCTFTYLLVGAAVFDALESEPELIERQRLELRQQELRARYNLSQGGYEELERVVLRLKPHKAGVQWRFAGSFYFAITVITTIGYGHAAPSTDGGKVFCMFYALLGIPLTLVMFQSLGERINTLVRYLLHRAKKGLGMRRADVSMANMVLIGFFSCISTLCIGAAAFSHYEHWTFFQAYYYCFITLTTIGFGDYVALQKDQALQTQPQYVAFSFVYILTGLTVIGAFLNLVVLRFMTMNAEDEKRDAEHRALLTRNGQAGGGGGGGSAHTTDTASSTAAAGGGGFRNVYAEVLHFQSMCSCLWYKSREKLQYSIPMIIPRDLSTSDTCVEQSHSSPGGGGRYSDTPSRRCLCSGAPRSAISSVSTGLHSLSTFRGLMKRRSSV
Kir21 inh – inhibitors of mouse Kir2.1 inward-rectifier potassium channel | AID 1672, 2009 | B-score at 10 µM | hit rate 0.85% among 310,000 | HEK293-Kir2.1, FluxOR thallium flux fluorescence; stronger effect = lower value | Inward rectifier potassium channel 2 (Mus musculus), P35561;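 active = fluorescence ratio B-score at or below minus 3 SD of library scores, with starting-brightness B-score within 2 SD, cut at about -4.2 in these data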;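 also: channel flux triggered by added potassium and thallium sulfate stimulus; B-score of peak minus minimum fluorescence over baseline after thallium stimulus; more negative B-score means stronger Kir2.1 block with less thallium influx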
KCNQ1 pot – potentiators or activators of KCNQ1 channel, primary screen, cell-based, thallium flux, high-throughput. Potassium voltage-gated channel subfamily KQT member 1 (Homo sapiens), P51787. CHO-K1 KCNQ1, thallium flux FluxOR fluorescence; stronger effect = higher value. B-score at 10 µM. hit rate 0.35% among 310,000;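 active = fluorescence ratio B-score, a plate-corrected score, at least three library SD, with initial intensity B-score within 5 SD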
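Assay system: stable KCNQ1 CHO-K1 line; medium: assay buffer, equal DMSO in all wells; timing: 90 min dye loading and 20 min compound exposure, both at room temperature; technique: kinetic FluxOR thallium fluorescence, 10-s 1-Hz baseline, 110-s post-stimulus read; read-out basis: B score of baseline-normalized fluorescence ratio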
KCNQ1 inh – inhibitors of human KCNQ1 channel, primary screen, cell-based, thallium flux, high-throughput. Potassium voltage-gated channel subfamily KQT member 1 (Homo sapiens), P51787. CHO-K1 KCNQ1, FluxOR thallium flux fluorescence; stronger effect = higher value. B-score at 10 µM. hit rate 1.3% among 310,000. AID 2642, 2010;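 active = compounds whose thallium flux B-score, printed positive for inhibition, exceeds three library SD while starting fluorescence stays within three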;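 also: channel opened by potassium depolarization with thallium stimulus after 20 min compound exposure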
KCNK9 block – KCNK9 potassium channel inhibitors, primary screen, HEK293 cells, thallium flux. Potassium channel subfamily K member 9 (Homo sapiens), Q9NPC2. FluxOR thallium flux fluorescence; stronger effect = lower value. B-score at 10 µM. hit rate 1.2% among 310,000;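 active = ratio B-score over 3 SD below the library mean, with starting fluorescence within 5 SD of its mean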;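 also: negative B-score means less thallium flux so channel inhibition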
hERG protect – hERG rescue from dofetilide block, primary screen, cell-based, CHO-hERG, FluxOR thallium flux, dofetilide IC70. dofetilide IC70 present. activation (rescue from dofetilide block), less the hit threshold, % at 10 µM. AID 1511, 2009. hit rate 0.51% among 310,000. Voltage-gated inwardly rectifying potassium channel KCNH2 (Homo sapiens), Q12809;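 active = activation above the mean of controls blocked by dofetilide plus 5 SD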;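 also: thallium influx through hERG after potassium depolarization seen as dye fluorescence rise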
KCNK9 inh conf – KCNK9 potassium channel inhibitors, confirmation, HEK293 cells, thallium flux, duplicate | shares compounds with KCNK9 block | FluxOR thallium flux fluorescence | inhibition, % at 10 µM | hit rate 43% among 4,900 | AID 492992, 2010;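 active = thallium signal inhibited by more than 5 SD of the compound-free buffer control wells, on both duplicate plates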;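 also: 0% = assay buffer control wells without compound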
Kir2-1 spec – mouse Kir2.1 channel inhibition, confirmation, selectivity assay for KCNK9 modulator project, cell-based, HEK293, thallium flux; shares compounds with KCNK9 block; Kir2.1 cells, FluxOR thallium flux fluorescence; inhibition, % at 10 µM; hit rate 4% among 4,900; AID 492993, 2010;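 active = thallium signal drop more than 5 SD beyond the mean of the no-compound control wells, seen in both duplicate plates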;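 also: signal is fluorescence rise after thallium addition divided by baseline fluorescence; plate controls were assay buffer only for no effect and full block by chlorpromazine control for full effect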
KCNK9 uninduced – thallium flux in non-induced HEK293 cells, confirmation, counter-screen for KCNK9 inhibitor project, cell-based, second counter screen, non-induced KCNK9-HEK293. shares compounds with KCNK9 block. FluxOR thallium flux. inhibition, % at 10 µM. hit rate 40% among 4,900. AID 492997, 2010;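 active = thallium signal drop beyond 5 SD of the untreated control mean, on both duplicate plates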;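 also: plate controls were buffer only IC0 wells for no effect and SID17386958 at its maximal inhibitory level for full effect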
KCNK3 inh conf – retest of human KCNK3 channel inhibitors, confirmation, CHO cells, FluxOR thallium flux, triplicate; shares compounds with KCNK3 inh; FluxOR fluorescence; 0% buffer, 100% carvedilol maximal block; ratio percent of control, % at 10 µM; hit rate 99% among 2,400; AID 651638, 2012;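 active = ratio percent of control, averaged over triplicates, above buffer control mean plus 5 SD, cut at about 64% in these data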;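 also: ratio is the fluorescence rise from min to max over baseline after thallium stimulus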
KCNK3 noninduced – thallium flux inhibition in non-induced cells, primary screen, counter-screen for KCNK3 inhibitor project, cell-based, non-induced KCNK3 line, FluxOR thallium, triplicate | thallium flux ratio (lower = more inhibition) at 10 µM | shares compounds with KCNK3 inh | AID 651747, 2012 | hit rate 40% among 2,400 | non-induced KCNK3 parental cells; stronger effect = lower value;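 active = thallium flux ratio, averaged over three wells, more than 5 SD below the buffer control mean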;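 also: host cells are CHO cells without KCNK3 induction; ratio is peak minus trough fluorescence over baseline then normalized to buffer controls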
The depositor's hits bear a star; i = inactive; . = no result shown.

SMILES | KCNK3 inh | Kir21 inh | KCNQ1 pot | KCNQ1 inh | KCNK9 block | hERG protect | KCNK9 inh conf | Kir2-1 spec | KCNK9 uninduced | KCNK3 inh conf | KCNK3 noninduced
O=C(NCc1ccco1)c1cc(S(=O)(=O)N2CCCc3ccccc32)ccc1Cl | i | -0.17 | i | i | i | -11 | i | i | i | . | .
Cc1cc(N/N=C/c2ccccc2Cl)nc(NCc2ccccc2)n1 | i | -2.2 | i | i | i | -13 | i | i | i | . | .
COCCNCC1C(Oc2ccc(Cl)cc2)C(=O)N1c1ccccc1C (stereo not drawn) | i | 0.53 | i | i | i | -6 | . | . | . | . | .
Cc1sc2nc(CSc3ccccc3)nc(N3CCC(C(N)=O)CC3)c2c1C | i | 0.25 | i | i | i | -8 | . | . | . | . | .
Cc1ccc(O)c(-c2cc(C(=O)NCc3ccncc3)[nH]n2)c1 | -9.2* | 0.62 | i | i | -11* | -4 | 55%* | i | 30%* | 107* | i
Cn1cccc1-c1nc2ccc(NC(=O)c3cccs3)cc2[nH]1 | -12* | -0.84 | i | i | -10* | -22 | 46%* | i | i | 141* | 0.13*
COC(/C(=N/O)c1ccc(Cl)cc1)c1ccccc1 (stereo not drawn) | -9.7* | -2.9 | i | 11* | -10* | -20 | 38%* | i | 48%* | 114* | 0.16*
COc1ccc(CCCN2CCC(CN3C(=S)NC[C@@H]3Cc3ccccc3)CC2)cc1OC | i | . | . | . | . | . | . | . | . | . | .
CC1CCC(C(C)C)C(OC(=O)Cn2c(-c3ccc(Cl)cc3)[n+](C)c3ccccc32)C1 (stereo not drawn) | -11* | -15* | i | 10* | -12* | -36 | 66%* | 80%* | i | 119* | i
CCOC(=O)c1cc(-c2ccc(Cl)cc2)nc2c1c(C)nn2CCC#N | -9.3* | -1.1 | i | i | -13* | -3 | 52%* | i | 32%* | 125* | 0.13*
Oc1c(Br)cc(Br)cc1CNc1cccc2cccnc12 | i | 1.3 | i | i | i | 1 | . | . | . | . | .
CS(=O)(=O)NCCCCCCNS(C)(=O)=O | i | 0.78 | i | i | i | -7 | . | . | . | . | .
CCCN1CCN(C(=S)Nc2ccccc2C(F)(F)F)CC1 | i | -1.4 | i | i | i | -7 | . | . | . | . | .
COc1ccc(/C=C(\C#N)c2nc3ccccc3[nH]2)cc1O | i | 1.6 | i | i | i | -2 | . | . | . | . | .
COc1nc(N2CCCCCC2)nc(N2CCCCCC2)n1 | i | -0.94 | i | i | -11* | -12 | i | i | 54%* | 99* | i
CCCOC(=O)c1ccc(NC(=O)CN(C)Cc2cccs2)cc1 | -10* | -1.6 | i | i | -12* | -11 | 50%* | i | i | 94* | i
COc1cccc(NC(=O)C(NCCc2ccc(S(N)(=O)=O)cc2)c2ccccc2)c1 (stereo not drawn) | -8.7* | -1.2 | i | i | -9* | -12 | 38%* | i | 31%* | 106* | i
O=C(Nc1ccc(Cl)c(S(=O)(=O)N2CCOCC2)c1)c1cc(-c2ccccn2)nc2ccccc12 | -8.8* | -0.64 | i | i | -9.5* | -21 | i | i | i | 123* | i
O=C(COC(=O)COc1ccc(Cl)cc1)Nc1ccc2c(c1)OCCO2 | i | . | . | . | . | . | . | . | . | . | .
CC(=O)OC[C@H]1O[C@@H](n2ncc(=O)[nH]c2=O)[C@H](OC(C)=O)[C@@H]1OC(C)=O | . | 1.2 | i | i | i | -3 | . | . | . | . | .
Clc1nc(-c2ccccc2)cc(-c2ccc(Br)cc2)n1 | -9.8* | -1.4 | i | 6* | -12* | -16 | 55%* | i | 51%* | 103* | i
O=C(/C=C/Nc1ccccc1Oc1ccccc1)c1ccco1 | -13* | -2.1 | i | i | -17* | -12 | 47%* | i | 37%* | 122* | i
O=C(CCN1C(=O)/C(=C/c2ccccc2Cl)SC1=S)NC1C=CS(=O)(=O)C1 (stereo not drawn) | i | 0.77 | i | i | i | -7 | . | . | . | . | .
Fc1ccc(Cn2c(SCc3ccc(F)c(F)c3)nnc2C(F)(F)F)cc1 | i | -0.31 | i | i | -9* | -18 | 29%* | i | 38%* | . | .
Clc1ccc(-c2nc3cnccn3c2Nc2ccc3c(c2)OCO3)cc1 | -9.7* | 2.4 | i | i | -12* | -15 | 60%* | i | 24%* | 105* | i
Cc1cc(C)cc(OCC(=O)Nc2cccc(-c3nnc(-c4ccco4)o3)c2)c1 | -12* | 0.72 | i | i | -10* | -28 | 44%* | i | 60%* | 115* | i
Cc1nn(-c2ccccc2)c(Cl)c1/C=N/NC(=O)c1ccccc1F | -11* | 0.6 | i | i | -14* | -26 | 57%* | i | 24%* | 101* | i
